Hits are enriched below; roughly 0.79% of the tested compounds scored in any of these assays.
bIAP inhibitor: blocks bovine intestinal alkaline phosphatase activity; purified bovine IAP, CDP-star luminescence, 30 min; 190,000 tested, under 10 active; inhibition, % at 20 µM; AID 1019;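 active = over 50% inhibition of intestinal alkaline phosphatase at 20 µM in the single-dose screen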
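System: Purified bovine intestinal alkaline phosphatase (IAP) enzyme | Input: IAP diluted 1/65,000,000 in the well | Also added: CDP-star chemiluminescent phosphatase substrate, 30 µM final | Dosing: 20 µM single dose | Times: Enzyme reaction for 30 min at room temperature | Detection: Luminescence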
mIAP inh: mouse IAP inhibition | inhibition, % at 10 µM | hit rate 0.2% among 330,000 | purified mouse IAP, CDP-Star luminescence, 30 min;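 active = inhibition of at least 40% at 10 µM in the primary screen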;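 also: plate controls were DMSO with enzyme for no effect and no enzyme wells for full effect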
hIAP act: increases human intestinal alkaline phosphatase activity; P09923; purified human IAP, CDP-Star luminescence, 30 min; active compounds read high; 1 = vehicle-only enzyme, 0 = enzyme-free background; activation factor at 10 µM; hit rate 0.16% among 330,000; AID 2524;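 active = activation factor of the enzyme at least 2-fold when tested at 20 µM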
Target sequence (P09923 whole entry, looked up): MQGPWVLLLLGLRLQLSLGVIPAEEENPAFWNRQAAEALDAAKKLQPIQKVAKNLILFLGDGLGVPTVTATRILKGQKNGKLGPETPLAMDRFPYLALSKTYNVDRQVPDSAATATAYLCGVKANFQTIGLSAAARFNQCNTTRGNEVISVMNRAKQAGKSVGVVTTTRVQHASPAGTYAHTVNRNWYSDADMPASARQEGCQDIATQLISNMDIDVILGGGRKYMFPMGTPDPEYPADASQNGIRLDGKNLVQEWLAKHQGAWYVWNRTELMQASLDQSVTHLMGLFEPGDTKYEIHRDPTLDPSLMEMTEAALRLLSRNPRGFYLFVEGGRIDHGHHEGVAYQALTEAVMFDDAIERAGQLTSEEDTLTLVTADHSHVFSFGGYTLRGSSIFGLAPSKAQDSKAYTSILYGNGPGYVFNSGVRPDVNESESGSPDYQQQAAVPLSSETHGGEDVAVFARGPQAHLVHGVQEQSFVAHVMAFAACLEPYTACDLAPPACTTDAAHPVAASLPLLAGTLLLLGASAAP
hIAP inh: blocks human intestinal alkaline phosphatase; P09923; purified IAP, CDP-Star luminescence, 30 min; inhibition, % at 10 µM; hit rate 0.12% among 330,000; AID 2544;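 active = inhibition reaching a set limit with compound at 10 µM in the primary screen, cut at about 35% in these data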;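 also: plate controls were DMSO wells with enzyme for no effect and no-enzyme buffer wells for full effect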
bIAP act: intestinal alkaline phosphatase (bovine) activation | purified bovine IAP, CDP-star luminescence, 30 min; active compounds read high; fold of DMSO-control signal, blank-subtracted | hit rate 0.17% among 200,000 | activation factor at 20 µM;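 active = activation factor of 2 or more at 20 µM, a signal rise over negative controls twice the positive control's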
mIAP activ: mouse IAP activation; muIAP, CDP-Star luminescence, 30 min; active compounds read high; 1 = vehicle-only enzyme signal, 0 = enzyme-free wells; activation factor at 10 µM; hit rate 0.24% among 330,000; AID 2805;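 active = activation factor of at least 2 at 20 µM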
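System: Mouse IAP enzyme | Also added: CDP-Star substrate | Dosing: Compounds dispensed in DMSO | Schedule: 30 min enzyme-substrate-compound incubation at room temperature | Technique: Chemiluminescence readout | Control set: DMSO-only wells and no-enzyme negative control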
hIAP act conf: human IAP activation confirmation | hit rate 10% among 880 | activation (%Activity, negative = activation), % at 8.3 µM | shares compounds with hIAP act | purified IAP, CDP-Star luminescence, 30 min; active compounds read low | AID 434926;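 active = at least twofold enzyme activation in any of six single-dose repeats, which the averaged readout prints as negative percent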
mIAP inh confirm: mouse IAP inhibition confirmation | inhibition, % at 10 µM | purified mouse IAP, CDP-Star luminescence, 30 min | shares compounds with mIAP inh | AID 434971 | hit rate 4.7% among 11,000;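 active = inhibition of at least 40% at 10 µM in either of the two replicates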;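 also: plate controls were DMSO wells with enzyme for no effect and buffer wells lacking enzyme for full effect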
Active calls of the source: *; i = inactive; . = no result shown.

SMILES | bIAP inhibitor | mIAP inh | hIAP act | hIAP inh | bIAP act | mIAP activ | hIAP act conf | mIAP inh confirm
Cc1ccc(CNC(=S)NC2CCC(C(C)(C)C)CC2)cc1 (stereo not drawn) | . | -355 | 2.1* | -107 | . | 4.5* | -26 | -100
Cc1ccc(C)c(CN2CCC(n3nccc3NC(=O)CCCc3ccccc3)CC2)c1 | . | -138 | 2.6* | -164 | . | 2.4* | -61 | -131
O=c1c(O[C@@H]2O[C@H](CO)[C@@H](O)[C@H](O)[C@H]2O)c(-c2ccc(O)c(O)c2)oc2cc(O)cc(O)c12 | 16 | 55* | 0.43 | 57* | 0.8 | 0.45 | 48 | 58*
Cc1ccc([N+](=O)[O-])cc1S(=O)(=O)Nc1ccc(O)c(Sc2ncn[nH]2)c1 | . | 73* | 0.27 | 73* | . | 0.27 | 7 | 89*
COc1cc(/C=C2\SC(=S)N(NC(=O)c3ccccc3O)C2=O)ccc1O | . | 37 | 0.82 | 18 | . | 0.63 | . | .
N#Cc1ccc(-c2cccnc2)nc1SCC(=O)c1ccccc1 | . | 0 | 0.9 | 10 | . | 0.99 | . | .
Nc1c(N)c2ccccc2oc1=O | 4 | -3 | 1 | 0 | 1 | 1 | . | .
O=C(Nc1cccnc1)C1CCCN1S(=O)(=O)c1ccc(Cl)c(Cl)c1 (stereo not drawn) | 10 | 5 | 1 | -3 | 0.9 | 0.95 | . | .
CCOC(=O)c1ccc(N2CCN(c3ccccc3F)CC2)c(NC(=O)Nc2cccc(OC)c2)c1 | -20 | i | 1.7 | -72 | 1.2 | 8.6* | . | -362
O=C1CC(c2ccc(O)c(O)c2)Oc2cc(O)cc(O)c21 (stereo not drawn) | . | 56* | 0.56 | 44* | . | 0.44 | -34 | 53*
CC(=O)Nc1ccc(C(=O)NC2CCSc3ccccc32)cc1 (stereo not drawn) | . | 0 | 0.92 | 8 | . | 1 | . | .
CC(C)OCCCNC(=O)CCc1nc(-c2ccccc2)no1 | 2 | 2 | 0.89 | 11 | 1 | 0.97 | . | .
Cc1csc(NC(=O)CSc2nncn2C)n1 | 5 | -8 | 1.1 | -15 | 1 | 1.1 | . | .
Cc1ccc(N/C(N)=N/c2nc(C)cc(N3CCCCC3)n2)c(C)c1 | i | -270 | 3.1* | -207 | 8.4* | 3.7* | . | -322
COc1cc(CNCc2ccccn2)ccc1OCC(N)=O | -2 | -10 | 1 | -2 | 1 | 1.1 | . | .
Cc1ccc(C(=O)NNC(=S)NC(=O)c2ccccc2)cc1 | . | 7 | 0.94 | 6 | . | 0.93 | . | .
Cc1cc(C)n(C(=O)C23CC4CC(CC(C4)C2)C3)n1 | 2 | 14 | 2.4* | -136 | 1 | 0.86 | -126* | .
O=C1c2ccccc2C(=O)c2c(O)c(O)cc(O)c21 | . | 22 | 0.81 | 19 | . | 0.79 | . | .
Cc1ccc(C)c(S(=O)(=O)N2CCN(C(=O)Cc3ccsc3)CC2)c1 | . | 3 | 1.2 | -18 | . | 0.97 | . | .
O=C(NNc1ccc([N+](=O)[O-])cc1[N+](=O)[O-])c1ccco1 | . | 18 | 0.64 | 36* | . | 0.82 | 14 | .
CCCCN(C(=O)c1cnc2n(c1=O)CCS2)c1ccccc1 | 10 | -18 | 0.92 | 8 | 0.9 | 1.2 | . | .
CCN1/C(=C/C=C/c2sc3ccccc3[n+]2CC)Sc2ccccc21 | . | 48* | 0.63 | 37* | . | 0.52 | 7 | 51*
O=C(COc1ccccc1C(=O)N/N=C\c1ccc(O)c(O)c1)N/N=C/c1ccc(O)c(O)c1 | 49 | 73* | 0.42 | 58* | 0.5 | 0.27 | 3 | 82*
N=c1sccn1CC(=O)Nc1cc(Cl)ccc1Oc1ccccc1 | 2 | 1 | 1.1 | -13 | 1 | 0.99 | . | .
CCOc1ccc(C2NC(=O)NC(C)=C2C(=O)OCc2ccccc2)cc1 (stereo not drawn) | . | -2 | 0.98 | 2 | . | 1 | . | .
COc1cc(/C=N/NC(=O)c2cc(O)cc(O)c2)ccc1OC(=O)c1ccccc1 | . | 50* | 0.94 | 6 | . | 0.5 | . | 57*
COc1cc(/C=C(\C#N)C(=O)c2ccc(O)c(O)c2)cc(I)c1O | . | 83* | 0.49 | 51* | . | 0.17 | 40 | 83*
Cc1ccc(NC(=O)C2CC(=O)Nc3nc4ccccc4n32)c(C)c1 (stereo not drawn) | . | -253 | 2.7* | -169 | . | 3.5* | 38 | -157

Screens as filed in PubChem.
